Experimental findings from ChEMBL document CHEMBL1157805, “Virtual screening, selection and development of a benzindolone structural scaffold for inhibition of lumazine synthase” (Bioorg Med Chem, 2010) are described below.

Calls of active or inactive are those of the source. The calls are words filed in the database; no cut-off is given here.

Experiment [1] concerns Mycobacterium tuberculosis. Kind of experiment: Activity at Mycobacterium tuberculosis recombinant riboflavin synthase after 30 mins by fluorescence assay. The method in brief: (§1)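 Recombinant M. tuberculosis riboflavin synthase (1 μM) in 100 mM Tris-HCl pH 7.0, 100 mM NaCl, 5 mM DTT, 2% DMSO. 6,7-Dimethyl-8-ribityllumazine substrate was varied 3–60 μM and inhibitor 0–200 μM. Reactions were started with substrate. Riboflavin formation was monitored at 470 nm for 30 min at 27 °C. Velocity–substrate data for all inhibitor levels were fitted by nonlinear regression to alternative inhibition models.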

The target of experiment [2] is 6,7-dimethyl-8-ribityllumazine synthase (Mycobacterium tuberculosis) (UniProt P9WHE9). Kind of experiment: Mixed Inhibition of Mycobacterium tuberculosis recombinant lumazine synthase. In short, it runs like this:
(§2)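 Recombinant M. tuberculosis lumazine synthase (2 μM) in 100 mM Tris-HCl pH 7.0, 100 mM NaCl, 5 mM DTT, 2% DMSO. Dihydroxybutanone phosphate was fixed at 100 μM, pyrimidinedione substrate varied 3–100 μM, and inhibitor 0–200 μM. Reactions were started with the pyrimidinedione substrate. Lumazine formation was read at 408 nm for 30 min at 27 °C. Velocity–substrate data were fitted by nonlinear regression to alternative inhibition models.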

Experiment [3] has the same target. The experiment can be described thus: Uncompetitive inhibition of Mycobacterium tuberculosis recombinant lumazine synthase. In short, it runs like this:
as §2

Experiment [4] has as its system Mycobacterium tuberculosis. The experiment can be described thus: Uncompetitive inhibition of Mycobacterium tuberculosis recombinant riboflavin synthase. The method in brief: as §1

Sequence of 6,7-dimethyl-8-ribityllumazine synthase (Mycobacterium tuberculosis) (P9WHE9 whole entry): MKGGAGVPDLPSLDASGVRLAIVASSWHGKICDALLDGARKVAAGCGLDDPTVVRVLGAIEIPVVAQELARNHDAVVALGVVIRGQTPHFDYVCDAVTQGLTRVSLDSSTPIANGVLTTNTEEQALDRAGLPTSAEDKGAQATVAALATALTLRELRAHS

As a reminder, the kcat is the maximal rate divided by the concentration of active sites. `O=C1Nc2ccc(S(=O)(=O)NCCCOP(=O)(O)O)c3cccc1c23`: the kcat in experiment [1] was 0.00467 s⁻¹. Moreover, the inhibition entry in experiment [2] is “Active”.

Turning to `O=C1Nc2ccc(S(=O)(=O)NCCOP(=O)(O)O)c3cccc1c23`, the turnover number (kcat) in experiment [1] was found to be 0.005 s⁻¹.

As to `O=C1Nc2ccc(S(=O)(=O)NCCCCCOP(=O)(O)O)c3cccc1c23`, the kcat in experiment [1] worked out at 0.00933 s⁻¹. For the same molecule, the inhibition entry in experiment [3] and in experiment [4] was “Active” each time.

As for `O=C1Nc2ccc(S(=O)(=O)NCCCCOP(=O)(O)O)c3cccc1c23`, in experiment [1], the kcat was found to be 0.00483 s⁻¹. Also, in experiment [2], the inhibition entry was “Active”.

On to `O=C1Nc2ccc(S(=O)(=O)NCCCCCCOP(=O)(O)O)c3cccc1c23`, for which, in experiment [1], the kcat was determined as 0.00933 s⁻¹. Further, the inhibition entry in experiment [3] and in experiment [4] was “Active” in each case.

For the molecule `O=C1Nc2ccc(S(=O)(=O)NCCCCC(F)(F)P(=O)(O)O)c3cccc1c23`, the inhibition result in experiment [2] was “Active”.

As to `CCOC(=O)C(=O)Nc1c(Cl)[nH]c(=O)[nH]c1=O`, the kcat in experiment [1] turned out to be 0.00567 s⁻¹. In addition, the inhibition entry in experiment [2] and in experiment [4] was “Active” throughout.
